This test is described as follows: Binding affinity to pig pancreatic cholesterol esterase. More on the design: species or system Sus scrofa. In short, it runs like this:
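Porcine enzyme assayed in 0.1 M Hepes, pH 7, with 6 mM taurocholate and 1 mM p-nitrophenylbutyrate substrate; hydrolysis followed at 405 nm. Inhibition constants derived from double reciprocal and Dixon plots, and for high-affinity inhibitors from Straus-Goldstein plots.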

SMILES strings stand for the structures.

One may read the Ki as a measure of affinity in units of concentration, obtained from inhibition or displacement. The low end stands for higher affinity, the high end for lower affinity. As to `O=c1oc(OCCC2CCCCC2)c(Cl)c2ccccc12`, the Ki stood at 1.2 µM. This counts as single-digit micromolar.

Compound `CCCOc1oc(=O)c2ccccc2c1C(=O)C(F)(F)F` came in with a Ki above 25 µM.

`CCCCOc1oc(=O)c2ccccc2c1Cl` had an inhibition constant (Ki) of 6.5 µM.

Regarding `O=c1oc(OC2CCCCC2)c(Cl)c2ccccc12`, the Ki was found to be 1.2 µM.

In turn, `O=c1oc(OCCC2CCCCC2)c(Cl)c2ccc([N+](=O)[O-])cc12` yielded an inhibitory constant (Ki) of 0.7 µM. Against the preceding compound, the Ki is about 1.7-fold lower.

`O=c1oc(OCCC2CCCC2)c(Cl)c2ccccc12` had a Ki of 0.26 µM. Against the preceding compound, the Ki is about 2.7-fold lower.

`O=c1oc(OCC2CCCCC2)c(Cl)c2ccccc12` displayed a Ki of 1.8 µM.

`O=c1oc(OCCCC2CCCCC2)c(Cl)c2ccccc12` had a Ki of 0.18 µM.

`CCCOc1oc(=O)c2ccccc2c1Cl` returned a Ki of 3.6 µM.

In turn, `O=c1oc(OCCC2CCCCC2)cc2ccc([N+](=O)[O-])cc12` yielded a Ki above 100 µM.

Consider `O=C(c1c(OCC2CCCCC2)oc(=O)c2ccccc12)C(F)(F)F`, for which the Ki is above 100 µM.

Regarding `COc1oc(=O)c2cc(N)ccc2c1Cl`, the affinity, expressed as Ki, was 17 µM.

Compound `O=c1oc(OCCBr)c(Cl)c2ccc([N+](=O)[O-])cc12` came in with a Ki of 0.26 µM.

Regarding `O=c1oc(OCCCCCC2CCCCC2)c(Cl)c2ccccc12`, the Ki amounted to 62 µM.

In turn, `Nc1ccc2cc(OCCBr)oc(=O)c2c1` displayed a Ki above 100 µM.

As for `COc1oc(=O)c2cc(NC(=O)c3ccccc3)ccc2c1Cl`, the Ki is above 250 µM.

In turn, `O=c1oc(OCCCBr)c(Cl)c2ccc([N+](=O)[O-])cc12` showed a Ki of 1.6 µM.

In turn, `O=c1oc(OCCBr)cc2ccc([N+](=O)[O-])cc12` showed a Ki of 50 µM.

Compound `O=c1oc(OCCCC2CCCC2)c(Cl)c2ccccc12` came in with a Ki of 0.019 µM.

`COc1oc(=O)c2cc([N+](=O)[O-])ccc2c1Cl` gave a Ki of 19 µM.

On to `O=c1oc(OCC2CCCCC2)c(Cl)c2ccc([N+](=O)[O-])cc12`, for which the affinity corresponds to a Ki of 5.7 µM.

Turning to `O=c1oc(OCC2CCCCC2)cc2ccc([N+](=O)[O-])cc12`, the Ki is 54 µM.

`O=C(c1c(OCCC2CCCCC2)oc(=O)c2ccccc12)C(F)(F)F` returned a Ki of 73 µM. This Ki and that of the compound before are within 1.5-fold of each other.

As for `Nc1ccc2c(Cl)c(OCCBr)oc(=O)c2c1`, the affinity corresponds to a Ki of 26 µM.

The compound `O=c1oc(OCCCBr)cc2ccc([N+](=O)[O-])cc12` showed an inhibition constant (Ki) of 33 µM.

`O=c1oc(OCCCCC2CCCCC2)c(Cl)c2ccccc12` displayed a Ki of 0.011 µM.

On to `O=c1oc(OCC2CCCC2)c(Cl)c2ccccc12`, for which the Ki was determined as 0.36 µM.

The compound `O=c1oc(OC2CCC(C3CCCCC3)CC2)c(Cl)c2ccccc12` (stereo not given) returned a Ki of 0.19 µM. This Ki is about 1.9-fold lower than that of the compound before.

`COc1oc(=O)c2cc(NC(=O)C3CCCCC3)ccc2c1Cl` returned an inhibition constant Ki above 25 µM.

In the case of `O=c1oc(OC2CCCC2)c(Cl)c2ccccc12`, the Ki was 0.95 µM. This lies in the sub-micromolar range.

The record behind these values is ChEMBL document CHEMBL1157173, “Isocoumarin-based inhibitors of pancreatic cholesterol esterase” (Bioorg Med Chem, 2008).
